High-throughput results: PubChem, Broad Institute
This is a sample that favours compounds with a hit; in the whole collection about 1.7% have one here.
SR-BI DiI inh – blocks mouse SR-BI lipid uptake from DiI-HDL; Q61009; inhibition, % at 12.5 µM; ldlA[mSR-BI] CHO cells, DiI-HDL uptake fluorescence, 3 h; AID 488896; 320,000 compounds, 0.96% hits;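 active means mean replicate inhibition of at least 70% and a set share of replicates each scoring 70 or more; inconclusive means meets just one of the two criteria; inactive means fails both criteria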;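 further: 0% = median of neutral control wells and 100% = median of positive control wells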
Target sequence (Q61009 whole entry, looked up): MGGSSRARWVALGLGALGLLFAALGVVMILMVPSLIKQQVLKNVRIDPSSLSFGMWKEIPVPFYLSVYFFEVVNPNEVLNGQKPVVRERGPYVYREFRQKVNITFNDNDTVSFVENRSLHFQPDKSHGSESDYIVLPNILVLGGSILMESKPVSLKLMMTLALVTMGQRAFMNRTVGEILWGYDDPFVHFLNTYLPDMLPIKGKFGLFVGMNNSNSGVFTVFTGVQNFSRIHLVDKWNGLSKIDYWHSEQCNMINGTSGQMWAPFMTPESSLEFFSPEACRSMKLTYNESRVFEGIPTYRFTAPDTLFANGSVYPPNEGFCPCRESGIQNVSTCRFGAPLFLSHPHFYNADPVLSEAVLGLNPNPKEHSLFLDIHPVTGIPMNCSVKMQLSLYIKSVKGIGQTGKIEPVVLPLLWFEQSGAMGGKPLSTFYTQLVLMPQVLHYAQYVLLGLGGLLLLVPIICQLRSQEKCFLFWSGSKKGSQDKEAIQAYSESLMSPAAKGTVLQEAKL
Vif imaging – blocks HIV Vif function; 340,000 compounds, 0.35% hits; inhibition, % at 7.49 µM; HEK293T cells, Vif self-association by quenched fluorescence, imaging, 24 h; AID 602346; in the data active means inhibition above about 50%, passing the limit was not always enough; inconclusive means no clear call, values can overlap the other calls; inactive means below about 31%
C2C12 statin – protects C2C12 myotubes from simvastatin toxicity | rescue of ATP level, % at 7.49 µM | AID 602340 | ATP luminescence, 48 h; scaled: DMSO 0, geranylgeraniol control 100 | 330,000 compounds, 0.78% hits;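 active means mean ATP rescue above about 67%, or every replicate alone reaching that limit, limit read from the data, passing the limit was not always enough; inconclusive means no clear call, values can overlap the other calls; inactive means mean under the limit and some replicate under it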;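 further: myotubes were challenged with 10 µM simvastatin during compound exposure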
SR-BI DiI-HDL act – SR-BI HDL lipid transfer activation; activation, % at 12.5 µM; 320,000 compounds, 0.096% hits; AID 504775; CHO ldlA[mSR-BI] cells, DiI-HDL uptake fluorescence, 3 h; 100 = double the neutral-control signal;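 active means mean replicate activation of at least 60% and every replicate at or above 60%; inconclusive means mean or all-replicate condition met, but not both; inactive means mean below 60% and not all replicates reaching 60%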;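 further: 0% = median plate neutral-control signal and 100% = twice that signal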
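material = CHO ldlA[mSR-BI] cells | medium = Ham's F12 with 0.5% BSA, HEPES 25 mM, pH 7.4 | reagent = fluorescent DiI-HDL, 10 µg/mL final | compound dosing = single-point compound dose | incubation = 3 h, 37 °C | measured by = bottom-read fluorescence, 550/595 nm | measure = HDL uptake via cellular fluorescence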
An asterisk follows results filed as active; ? = inconclusive; . = no result given.

SMILES | SR-BI DiI inh | Vif imaging | C2C12 statin | SR-BI DiI-HDL act
Nc1nc(NC(=O)c2ccccc2)nn1-c1ccccc1 | -5 | 39 | 20 | 5
Cc1ccc(NC(=O)/C(C#N)=C/c2cccs2)c(C)c1 | 4 | . | . | -4
CO[C@@H]1CN(C)C(=O)c2cc(NC(=O)Nc3cccc(F)c3)ccc2OC[C@H](C)N(C(=O)Nc2c(C)noc2C)C[C@@H]1C | . | . | -22 | .
CCS(=O)(=O)c1ncc(Cl)c(C(=O)Nc2ccccc2OC)n1 | -19 | 23 | 144* | 19
CN(C)c1ccc2c(c1)[C@H]1C[C@H](CC(=O)NCc3cc(F)ccc3F)O[C@@H](CO)[C@H]1O2 | . | . | -1 | .
Cc1ccc(CNC(=O)CCCCn2c(=O)[nH]c3ccsc3c2=O)cc1 | . | -1 | 18 | .
COc1ccc2nc(C)cc(Nc3ccc(C)cc3)c2c1 | -8 | 6 | -14 | 8
Brc1ccc(/C=N/Nc2nc3ccccc3o2)cc1 | 9 | -6 | -17 | -9
Cc1ccccc1NC(=O)CCc1c(C)nn(-c2ccc(N3CCCCC3)nn2)c1C | 82* | -10 | -2 | -82
Cc1ccc(N(C(=O)c2csnn2)C(C(=O)NC2CCCCC2)c2ccccn2)cc1C (configuration not stated) | -5 | -13 | 81* | 5
CCc1ccc(C(=O)/C=C/c2ccc([N+](=O)[O-])o2)cc1 | 13 | 0 | . | -13
Cc1nn(-c2ccccc2)c(C)c1/C=N/NC(=O)c1cc(-c2cccs2)[nH]n1 | 80* | 1 | . | -80
COCCNC(=O)C[C@H]1C[C@H]2c3cc(NC(=O)c4cccnc4)ccc3O[C@H]2[C@H](CO)O1 | . | . | 3 | .
CCC(=O)N1C[C@H](C)[C@@H](OC)CN(C)C(=O)c2cc(NC(=O)c3ccccc3)ccc2OC[C@@H]1C | . | . | -18 | .
NC1=NC(=Nc2ccc(Cl)cc2)c2ccccc21 | -10 | 0 | . | 10
COc1ccc(S(=O)(=O)Nc2ccc3c(c2)CC(=O)N([C@H](C)CO)C[C@@H](C)[C@@H](CN(C)S(C)(=O)=O)O3)cc1 | . | . | 20 | .
CN(C)CCCNC(=O)/C=C/c1ccc2c(c1)OCO2 | -70 | -8 | -3 | 70*
CC(C)CN(C(=O)COC(=O)c1c2c(nc3ccccc13)CCC2)c1c(N)n(Cc2ccccc2)c(=O)[nH]c1=O | 72* | 0 | -8 | -72
C[C@H](CO)N1C[C@H](C)[C@@H](CN(C)Cc2ccc(C(F)(F)F)cc2)Oc2ccc(NC(=O)C3CCCCC3)cc2CC1=O | . | . | 71* | .
CCOC(=O)C1=C(O)/C(=C/c2cc(OC)c(O)c(OC)c2)SC1=Nc1ccc(OC)cc1 | 86* | 7 | . | -86
CN(C)c1ccc(C(=O)c2ccc(N(C)C)c3ccccc23)cc1 | 39 | 78* | -74 | -39
C[C@@H]1CN([C@H](C)CO)C(=O)c2cc(N(C)C)ccc2O[C@@H](C)CCCCO[C@@H]1CN(C)C(=O)CCC(F)(F)F | . | . | -2 | .
CCC(=O)Nc1ccc2c(c1)C(=O)N(C)C[C@@H](OC)[C@H](C)CN(Cc1ccncc1)[C@H](C)CO2 | . | . | -6 | .
C[C@H]1CN([C@@H](C)CO)C(=O)c2cc(NS(C)(=O)=O)ccc2O[C@@H]1CN(C)Cc1ccccc1 | . | . | 30 | .
C[C@H]1CN([C@@H](C)CO)C(=O)c2c(c3ccccc3n2C)-c2ccccc2CO[C@H]1CN(C)C(=O)C1CC1 | . | . | -9 | .
SMILES | SR-BI DiI inh | Vif imaging | C2C12 statin | SR-BI DiI-HDL act
CCN1CCCC1CNC(=O)c1c(O)c2c([nH]c1=O)CCCC2 (configuration not stated) | -18 | 2 | 119* | 18
CS(=O)(=O)Nc1ccc(C(=O)N2CCN(c3ccccc3)CC2)cc1 | -3 | 18 | 115* | 3
CCOC(=O)c1c(C)sc2c1N(C(=O)CN(CC)CC)c1ccccc1S2 | -21 | 0 | . | 21
COC(=O)c1c(NC(=O)c2ccccc2)sc2c1CC(C)(C)OC2 | 73* | . | -7 | -73
CN(C)CCCNc1nc(N)c([N+](=O)[O-])c(NCCO)n1 | 1 | -4 | 87* | -1
CC=Cc1ccc2n(c1=O)C[C@H]1N[C@@H]2[C@@H](C(=O)NCCc2ccccc2)[C@@H]1CO (mixture of isomers) | . | . | 6 | .
Cc1ccc(-c2cc(C(=O)N/N=C/c3c[nH]c4ccccc34)[nH]n2)cc1 | 89* | 13 | . | -89
C#CCOCCOCCOCCNc1nc(N2CCN(C(=O)C(Cc3cc4ccccc4[nH]3)n3cc(C(N)C(C)CC)nn3)CC2)nc(N2CCN(C(=O)C(Cc3cc4ccccc4[nH]3)n3cc(C(N)C(C)CC)nn3)CC2)n1 (configuration not stated) | -67 | -6 | -89 | 67*
COc1ccc(OC)c(-c2nn(-c3ccccc3)cc2C(=O)NCC(c2ccco2)N2CCCC2)c1 (configuration not stated) | 4 | 54* | 4 | -4
C[C@H]1CN([C@@H](C)CO)C(=O)c2cccc(NC(=O)c3cnccn3)c2O[C@H]1CN(C)C(=O)NC1CCCCC1 | . | . | -11 | .
O=[N+]([O-])c1ccc(NN=Cc2cccc(O)c2)nc1 | 31 | -7 | 14 | -31
CC(C)NC(=O)CS(=O)(=O)c1ccccc1 | -24 | 2 | 112* | 24
CNC[C@@H]1Oc2cc(C#Cc3ccccc3OC)ccc2S(=O)(=O)N([C@@H](C)CO)C[C@H]1C | . | . | -8 | .
COc1ccc(C(=O)N=c2sc3c(C)ccc(OC)c3n2C)cc1OC | . | 0 | -20 | .
Cc1cccc(C(=O)Oc2ccccc2/C=N/NC(=O)c2ccc(NC(=O)C(C)(C)C)cc2)c1 | 87* | 25 | 9 | -87
O=C1NC(=NCc2ccccc2)NC1(c1ccccc1)c1ccccc1 | -13 | -3 | 101* | 13
O=C(N/N=C/c1c[nH]c2ccccc12)c1cc(-c2ccc(-c3ccccc3)cc2)n[nH]1 | 94* | 20 | 11 | -94
COc1ccccc1C(=O)Nc1ccc2c(c1)C(=O)N(C)C[C@H](OC)[C@H](C)CN(CC1CC1)[C@H](C)CO2 | . | . | 10 | .
CC(C)(C)[C@@H]1CCC(=O)N(CC[C@H](Sc2ccc(Br)cc2)c2ccccc2)CC1 | 82* | -8 | -4 | -82
COc1ccc(CNC(=O)C2CCCN(S(=O)(=O)c3ccc4c(c3)CCCN4C(C)=O)C2)cc1 (configuration not stated) | -4 | -12 | 120* | 4
CCNC(=S)Nc1ccc(N2CCCCC2)cc1 | -3 | -13 | . | 3
C[C@@H]1CN([C@@H](C)CO)C(=O)Cc2cc(NC(=O)Nc3ccc(F)cc3)ccc2O[C@H]1CN(C)Cc1ccc(-c2ccccc2)cc1 | . | . | 20 | .
COc1ccc(-c2cc(C(=O)N/N=C/c3ccc(OC)c(COCC(F)(F)C(F)F)c3)c3ccccc3n2)c(OC)c1 | 80* | -3 | . | -80
CCCCc1ccc(S(=O)(=O)NCCc2ccncc2)cc1 | -16 | -13 | 126* | 16
C[C@H](O)C#Cc1cnc2c(c1)C(=O)N([C@H](C)CO)C[C@@H](C)[C@H](CN(C)C(=O)Nc1ccc(F)cc1)O2 | . | . | 2 | .
CCOc1ccccc1NC(=O)Cn1nnc(C(=O)NCCc2ccc(OCC)c(OCC)c2)c1N | 85* | 11 | -11 | -85
Cc1cccc(/C=N\Nc2cn[nH]c(=O)c2Cl)c1 | 4 | 15 | 102* | -4
CCCC1(CCC)NC(=O)N(CC(=O)N2CCN(C(=O)c3ccco3)CC2)C1=O | -4 | -6 | 98* | 4
